# PubChem BioAssay
# Calls of active or inactive are those of the source.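 How the source made its calls, unless noted: active means GFP response above 150% of the DMSO level; inconclusive means fewer than 70 events counted for a yeast strain; inactive means the rest.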
# Tests used:
# [1] = hit retest on RPL19A-GFP reporter strain – cell-based, S. cerevisiae, flow cytometry, cherry picks, mother/daughter gates, confirmation (AID 2270;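 active means GFP response below 50% of the DMSO control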); details: 3 h, at 10 µM, stronger effect = lower value, 100 = same GFP as DMSO wells
# [2] = yeast TOR pathway reporter LAP4-GFP change – cell-based, cherry picks, flow cytometry, mother/daughter gates, confirmation (AID 2271;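 active means GFP response above 150% of the DMSO control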;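 further: ratio of sample to DMSO plate mean so 100% equals DMSO level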); details: S. cerevisiae LAP4-GFP strain, 3 h, at 10 µM, stronger effect = higher value, 100 means same as DMSO control
# Procedure, shortened: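 material = Alexa 633-stained baker's yeast GFP-fusion strain | amount = 0.2 OD600 cells | schedule = 30 °C, 3 h compound incubation, rotating | signal = GFP by flow cytometry | measure = per-gate (all, mother, daughter) GFP response vs DMSO | controls = positive rapamycin (400 ng/mL), negative DMSO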
# [3] = TOR pathway reporter MEP2-GFP, retest of hits – S. cerevisiae, flow cytometry GFP, cherry picks, confirmation (AID 2272;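 active means GFP response above 150% of the DMSO control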;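 further: ratio of well signal to plate DMSO mean so 100% equals DMSO level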); details: S. cerevisiae MEP2-GFP strain, 3 h, at 10 µM, stronger effect = higher value
# [4] = yeast AGP1-GFP fluorescence change, single-dose – cell-based, flow cytometry, S. cerevisiae, cherry picks, confirmation (AID 2273);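 further: median GFP channel fluorescence over the whole cell population gate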; details: S. cerevisiae AGP1-GFP strain, 3 h, at 10 µM
# [5] = TOR pathway CIT2 reporter hit retest – S. cerevisiae, GFP fusion, cherry picks, mother/daughter gates, confirmation (AID 2274); details: S. cerevisiae CIT2-GFP strain, flow cytometry, 3 h, at 10 µM, stronger effect = higher value
# [6] = measured here: daughter cell gate
# [7] = measured here: mother cell gate
# [8] = measured here: daughter cell gate response
# [9] = measured here: mother cell gate response
Compound,GFP response vs DMSO [1],"GFP response vs DMSO [1, 6] [%]","GFP response vs DMSO [1, 7] [%]",GFP response relative to DMSO [2],"GFP response relative to DMSO [2, 8] [%]","GFP response relative to DMSO [2, 9] [%]",GFP response vs DMSO [3],"GFP response, % of DMSO [4]","GFP response, % of DMSO [5]","GFP response, % of DMSO [5, 6] [%]","GFP response, % of DMSO [5, 7] [%]"
Cc1ccc(/C(N)=N/OC(=O)c2ccc(F)cc2)cc1,102% (inactive),102,99.2,128% (inactive),111,129,108% (inactive),76.8% (inactive),134% (inactive),121,133
O=C1C(=O)N(Cc2ccccc2)C(c2cccc(O)c2)/C1=C(\O)c1ccc2c(c1)OCCO2 (stereo unspecified),100% (inactive),100,100,95% (inactive),95.6,98.3,100% (inactive),95.2% (inactive),108% (inactive),106,109
Cc1ccccc1Oc1ncnc2oc(-c3ccccc3)cc12,100% (inactive),98.9,101,96.7% (inactive),96,97.2,102% (inactive),97.2% (inactive),99.7% (inactive),99.1,96.1
C(=N\Nc1ccccn1)/c1c[nH]c2ccccc12,103% (inactive),102,104,97% (inactive),95.9,96.2,101% (inactive),104% (inactive),100% (inactive),99.2,98.1
COc1ccc(N2C(=O)CC(Sc3nccc(C)n3)C2=O)cc1 (stereo unspecified),97.2% (inactive),98,96.5,98.8% (inactive),101,98.5,104% (inactive),107% (inactive),99.3% (inactive),96.4,100
Cc1cc(N2CCN(C(=O)c3ccco3)CC2)n2ncc(-c3ccccc3)c2n1,108% (inactive),90.8,101,108% (inactive),96,105,116% (inactive),106% (inactive),118% (inactive),95.8,107
CCOC(=O)CNc1c(-c2ccc(OC)cc2)nc2ccc(Cl)cn12,100% (inactive),98.4,101,99.8% (inactive),98.7,102,97.8% (inactive),99.2% (inactive),95.2% (inactive),93.2,93.4
COc1ccc(NC(=O)/C(C#N)=C/c2ncc([N+](=O)[O-])n2C)c(OC)c1,97.2% (inactive),95.1,99.8,151% (active),138,162,169% (inactive),99.5% (inactive),134% (inactive),132,136
Cc1ccc(C2=NOC(=O)/C2=C\c2ccc(C)o2)cc1,101% (inactive),89.7,90.8,230% (active),134,224,110% (inactive),97% (inactive),87.2% (inactive),87.3,72.8
CCCCn1c(=O)c(C(=O)OCC)c(O)c2ccccc21,106% (inactive),101,108,105% (inactive),102,108,99% (inactive),97.5% (inactive),94.4% (inactive),90.2,94.4
O=c1[nH]n(Cc2ccccc2)c2ccccc12,97.6% (inactive),97.8,97.8,103% (inactive),102,103,102% (inactive),98.7% (inactive),96.4% (inactive),96.4,94.5
Cc1nonc1C(=O)N/N=C/c1ccc([N+](=O)[O-])o1,100% (inactive),101,101,111% (inactive),109,113,105% (inactive),106% (inactive),105% (inactive),105,104
O=C1C=CC(=O)N1c1ccc(O)cc1,96.6% (inactive),96.9,85.9,196% (active),192,192,100% (inactive),90% (inactive),96.9% (inactive),116,84.3
O=C(c1ccc2ccccc2c1)N1CCN(c2ccc(O)cc2)CC1,101% (inactive),100,101,101% (inactive),102,101,106% (inactive),99.3% (inactive),103% (inactive),103,104
Cc1nnc(NC(=O)c2nc(S(=O)(=O)Cc3ccccc3)ncc2Cl)s1,95.1% (inactive),96.7,93.7,96.5% (inactive),99,98.4,99.3% (inactive),103% (inactive),104% (inactive),103,104
CCCCCCCCn1c(=O)c(C(=O)OCC)c(O)c2ccccc21,98.4% (inactive),99.4,99.4,92.8% (inactive),92.8,92.9,100% (inactive),99.3% (inactive),101% (inactive),101,101
OC1(c2ccc(F)cc2)CSC(=Nc2cccnc2)N1Cc1ccco1 (stereo unspecified),98% (inactive),99.6,98.7,102% (inactive),99.7,104,110% (inactive),104% (inactive),108% (inactive),106,108
COC(=O)c1ccc(/C=C/C(=O)c2ccc(OC)cc2)cc1,99.9% (inactive),97.8,101,114% (inactive),108,111,104% (inactive),94.9% (inactive),99.3% (inactive),100,99.1
Cc1cc(C)n2nc(C(=O)NC(c3ccccc3)c3ccccc3)nc2n1,98.6% (inactive),99.9,98.2,98.6% (inactive),99.7,99.2,98.8% (inactive),104% (inactive),111% (inactive),110,112
CCOc1ccc(N2C(=O)C(Cl)=C(Nc3ccccc3O)C2=O)cc1,97.4% (inactive),98,98.1,103% (inactive),99.3,105,104% (inactive),96.7% (inactive),97.8% (inactive),100,95.6
COc1cccc(N=Cc2nc(-c3ccccc3)oc2OC(C)=O)c1,97.4% (inactive),96.1,98.7,108% (inactive),101,113,87.8% (inactive),87.5% (inactive),95.5% (inactive),95.4,95
CS(=O)(=O)c1nc(-c2cccs2)cc(C(F)(F)F)n1,93% (inactive),95.2,88.6,176% (active),164,180,143% (inactive),118% (inactive),94.4% (inactive),99.2,89.5
Cn1nnnc1N=N/C(=N/Nc1ccccc1)c1ccccc1,97.6% (inactive),96.1,97.3,110% (inactive),107,115,94.7% (inactive),89.5% (inactive),87.2% (inactive),88.4,85.8
COc1ccc(C2CC(c3ccccc3)=NN2S(=O)(=O)c2ccccc2)cc1 (stereo unspecified),101% (inactive),102,101,113% (inactive),110,112,146% (inactive),104% (inactive),141% (inactive),143,136
COc1ccccc1C1CCN(Cc2c(C)[nH]c3ccccc23)CC1,103% (inactive),102,104,97% (inactive),95.9,96.2,99% (inactive),102% (inactive),98.8% (inactive),97.4,98.1
O=C(NCCCSc1ccccc1)c1cc(Br)ccc1O,97.8% (inactive),97.1,99.2,106% (inactive),104,108,100% (inactive),93.3% (inactive),98.3% (inactive),99.1,99.7
